Results on 1 molecule are retold here after ChEMBL document CHEMBL5137084 (J Med Chem, 2022).

Calls of active or inactive are those of the source. The calls are words filed in the database; no cut-off is given here.

A short description of data set [1]: Metabolic stability of the compound in carboxylesterase 1 knockout mouse brain assessed as parent compound remaining at 10 uM measured after 1 hr in by UPLC analysis. In kind it is ADME, tissue-based. An outline of the steps:
(§1)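 Plasma, or liver or brain homogenised 10-fold in 0.1 M potassium phosphate buffer, from CES1−/− mice. Spiked with 10 μM prodrug (final) and shaken at 37 °C for 1 h, in triplicate. Samples at 0 and 1 h were quenched with three volumes of acetonitrile containing losartan. Intact prodrug was measured by UHPLC-orbitrap MS and expressed as % remaining, mean ± SE.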

A short description of data set [2]: Metabolic stability of the compound in carboxylesterase 1 knockout mouse liver assessed as parent compound remaining at 10 uM measured after 1 hr in by UPLC analysis. The class given is ADME, tissue-based. In a few lines:
as §1

Data set [3] can be described thus: Metabolic stability of the compound in carboxylesterase 1 knockout mouse plasma assessed as parent compound remaining at 10 uM measured after 1 hr in by UPLC analysis. In kind it is ADME, cell-free. An outline of the steps:
as §1

A short description of data set [4]: Prodrug conversion in carboxylesterase 1 knockout C57BL/6 mouse plasma assessed as increase in 2,6-Dimethoxy-4-(4-phenyl-5-thiophen-2-yl-1H-imidazol-2-yl)phenol release at 16.62 mg/kg, po administered as single dose measured after 2 hrs by LC-MS/MS analysis. The class given is ADME, organism-based. As to conditions: in vivo.
The nature of data set [5]: Prodrug conversion in carboxylesterase 1 knockout C57BL/6 mouse brain assessed as increase in 2,6-Dimethoxy-4-(4-phenyl-5-thiophen-2-yl-1H-imidazol-2-yl)phenol release at 16.62 mg/kg, po administered as single dose measured after 2 hrs by LC-MS/MS analysis. As to conditions: in vivo. In kind it is ADME, organism-based.
Data set [6] is described as follows: Ratio of prodrug conversion in carboxylesterase 1 knockout C57BL/6 mouse brain to plasma assessed as 2,6-Dimethoxy-4-(4-phenyl-5-thiophen-2-yl-1H-imidazol-2-yl)phenol release at 16.62 mg/kg, po administered as single dose measured after 2 hrs by LC-MS/MS analysis. In kind it is ADME, organism-based.
A short description of data set [7]: Stability in carboxylesterase 1 knockout C57BL/6 mouse plasma assessed as intact compound level at 16.62 mg/kg, po administered as single dose measured upto 8 hrs by LC-MS/MS analysis. The class given is ADME, organism-based. As to conditions: read-out: Stability.
Data set [8] can be described thus: Stability in carboxylesterase 1 knockout C57BL/6 mouse brain assessed as intact compound level at 16.62 mg/kg, po administered as single dose measured upto 8 hrs by LC-MS/MS analysis. The conditions noted are these: read-out: Stability. The class given is ADME, organism-based.
Data set [9] is described as follows: Tmax in carboxylesterase 1 knockout C57BL/6 mouse plasma at 16.62 mg/kg, po administered as single dose measured upto 8 hrs by LC-MS/MS analysis. The class given is ADME, organism-based.
Data set [10] can be described thus: Tmax in carboxylesterase 1 knockout C57BL/6 mouse brain at 16.62 mg/kg, po administered as single dose measured upto 8 hrs by LC-MS/MS analysis. In kind it is ADME, organism-based.
Data set [11] in a line: Half life in carboxylesterase 1 knockout C57BL/6 mouse plasma at 16.62 mg/kg, po administered as single dose measured upto 8 hrs by LC-MS/MS analysis. The class given is ADME, organism-based.
Data set [12] is described as follows: Half life in carboxylesterase 1 knockout C57BL/6 mouse brain at 16.62 mg/kg, po administered as single dose measured upto 8 hrs by LC-MS/MS analysis. In kind it is ADME, organism-based.
Data set [13] is described as follows: Prodrug conversion in carboxylesterase 1 knockout C57BL/6 mouse plasma assessed as Cmax of 2,6-Dimethoxy-4-(4-phenyl-5-thiophen-2-yl-1H-imidazol-2-yl)phenol at 16.62 mg/kg, po administered as single dose measured upto 8 hrs by LC-MS/MS analysis. The class given is ADME, organism-based. Set-up: time < 8 hrs, dose 16.62 mg/kg, route po. The conditions noted are these: in vivo.

Data set [14] in a line: Prodrug conversion in carboxylesterase 1 knockout C57BL/6 mouse brain assessed as Cmax of 2,6-Dimethoxy-4-(4-phenyl-5-thiophen-2-yl-1H-imidazol-2-yl)phenol at 16.62 mg/kg, po administered as single dose measured upto 8 hrs by LC-MS/MS analysis. In kind it is ADME, organism-based. The arrangement: dose 16.62 mg/kg, time < 8 hrs, route po. The conditions noted are these: in vivo.

Data set [15] is described as follows: Prodrug conversion in carboxylesterase 1 knockout C57BL/6 mouse plasma assessed as AUC of 2,6-Dimethoxy-4-(4-phenyl-5-thiophen-2-yl-1H-imidazol-2-yl)phenol at 16.62 mg/kg, po administered as single dose measured upto 8 hrs by LC-MS/MS analysis. In kind it is ADME, organism-based. Set-up: time < 8 hrs, dose 16.62 mg/kg, route po. The conditions noted are these: in vivo.

The nature of data set [16]: Prodrug conversion in carboxylesterase 1 knockout C57BL/6 mouse brain assessed as AUC of 2,6-Dimethoxy-4-(4-phenyl-5-thiophen-2-yl-1H-imidazol-2-yl)phenol at 16.62 mg/kg, po administered as single dose measured upto 8 hrs by LC-MS/MS analysis. In kind it is ADME, organism-based. Set-up: dose 16.62 mg/kg, time < 8 hrs, route po. The conditions noted are these: in vivo.

The next data set relates to Mus musculus. The data set can be described thus: Antiinflammatory activity against GFAP-EGFP transgenic mouse model assessed as as inhibition of GFP-labeled extracellular vesicle release at 3 to 10 mg/kg, po pretreated with compound for 30 mins followed by IL-1beta injection measured after 4 hrs. The class given is functional, organism-based. As to conditions: dose 3-10 mg/kg. In a few lines: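 Euthanized 4 h later. Platelet-free plasma was prepared and GFP+ EVs were captured on anti-GFP antibody-coupled magnetic beads and counted by particle tracking, blinded. Mean ± SEM, one-way ANOVA with Tukey.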

The nature of data set [17]: Protein binding in mouse plasma assessed as free fraction at 3 to 10 mg/kg, po by ultrafiltration assay. In kind it is ADME, organism-based. As to conditions: dose 3-10 mg/kg.

As usually defined, the Tmax is the time at which the peak concentration occurs. For orientation: half-life means the time in which the quantity being followed falls by half. Read a low half-life as rapid decline. By fraction unbound is commonly meant free concentration divided by total concentration.

With `CCC1CC(N2CCCCC2)CC(CC)N1C(=O)Oc1c(OC)cc(-c2nc(-c3ccccc3)c(-c3cccs3)[nH]2)cc1OC` (stereo not drawn), the Stability in data set [1] came out at 100%; in data set [2] it was 100%; in data set [3] it was 92%. Also, the Drug metabolism in data set [4] is listed as 189.3 nM; in [5], 61.5 nM. Moreover, in data set [6], the BPR amounted to 0.24. The figures for the concentration at 8 h in [7] and in [8] were 283 nM and 35.2 nM, respectively. The Tmax in data set [9] and in [10] was 2 h in each case. For the same molecule, the half-life is 2.7 h in data set [11] and 1.8 h in data set [12]. The Cmax was found to be 190 pmol·h/g in data set [13] and 69 pmol·h/g in [14]. Further, the AUC in data set [15] was 1047 pmol·h/g; in data set [16] it was 247 pmol·h/g. In the data set with Mus musculus, the outcome was Active. Moreover, the fraction unbound in data set [17] was 0.9.
